# ChEMBL document CHEMBL1156621, “Synthesis and cellular effects of cycloterpenals: cyclohexadienal-based activators of neurite outgrowth” (2008)
# Active and inactive are the calls of the source. The rule behind the calls is not given here.
# Experiments:
# [1] = test system: Jurkat; experiment: Growth inhibition of human Jurkat T cells at 1 ug/mL after 24 hrs; format: functional, cell-based
# Method in brief: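 Cells kept in RPMI 1640 with 10% FBS at 37 °C, 5% CO₂. Harvested, counted and seeded at 200,000 cells/well (1 mL) in 48-well plates, then compound added. After 24 h incubation the cells were pelleted, washed in PBS and lysed. Lysate relative fluorescence measured on a fluorometer.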
# [2] = test system: Escherichia coli; experiment: Antibacterial activity against Escherichia coli after 16 hrs; format: functional
# [3] = test system: Saccharomyces cerevisiae; experiment: Antifungal activity against Saccharomyces cerevisiae after 16 hrs; format: functional
# [4] = test system: Bacillus subtilis; experiment: Antibacterial activity against Bacillus subtilis after 16 hrs; format: functional
# [5] = test system: PC-12; experiment: Induction of neurite outgrowth in rat PC12 cells at 10 ug/mL after 7 days; format: functional, cell-based
# Method in brief: (§1)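 Rat PC12 cells (ATCC CRL 1721) grown on collagen Type IV in RPMI 1640 with 10% heat-inactivated horse serum and 5% FBS, 37 °C, 5% CO₂. Seeded at 10,000 cells/well in collagen IV 96-well plates and allowed to adhere 24 h before compound. Tested in duplicate at final 100, 10 and 1 μg/mL; absolute EtOH as control. Neurite outgrowth and intercellular connections scored visually over 2 weeks.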
# [6] = test system: PC-12; experiment: Induction of neurite outgrowth in rat PC12 cells at 1 ug/mL after 6 days; format: functional, cell-based; method in brief: as §1
# [7] = test system: PC-12; experiment: Induction of neurite outgrowth in rat PC12 cells assessed as neural extensions at 1 ug/mL after 5 days; format: functional, cell-based; method in brief: as §1
SMILES,Activity [1],MIC [2] [µg/mL],MIC [3] [µg/mL],MIC [4] [µg/mL],Activity [5],Activity [6],Activity [7]
O=CC1=CC=C(c2ccc(-c3ccccc3)cc2)CC1c1ccc([N+](=O)[O-])cc1 (stereo not given),Active,> 100,> 100,> 100,,,
CN(C)c1ccc(C2CC(c3ccc(Cl)s3)=CC=C2C=O)cc1 (stereo not given),Active,> 100,> 100,> 100,,,
CN(C)c1ccc(C2CC(c3ccc4ccccc4c3)=CC=C2C=O)cc1 (stereo not given),,> 100,> 100,> 100,Active,,
O=CC1=CC=C(c2ccc3c(c2)Cc2ccccc2-3)CC1c1ccc([N+](=O)[O-])cc1 (stereo not given),Active,> 100,> 100,> 100,,,
Cc1ccc(C2(C)CC(c3ccc(-c4ccccc4)cc3)=CC=C2C=O)o1 (stereo not given),Active,> 100,> 100,> 100,,Active,Active
CC1(c2ccc(Cl)s2)CC(c2ccc(Cl)s2)=CC=C1C=O (stereo not given),,> 100,> 100,> 100,,,
CN(C)c1ccc(C2CC(c3ccc(-c4ccccc4)cc3)=CC=C2C=O)cc1 (stereo not given),,> 100,> 100,> 100,,,
CC(C)=CCC/C(C)=C/C[C@H]1C(C)=CC=C(C=O)[C@H]1c1ccc(N(C)C)cc1,,> 100,> 100,> 100,,,
CC1=C(/C=C/C(C)=C/C=C/C2=CC=C(C=O)C(c3ccc([N+](=O)[O-])cc3)C2)C(C)(C)CCC1 (stereo not given),,> 100,> 100,> 100,,,
O=CC1=CC=C(c2cccs2)CC1c1ccc([N+](=O)[O-])cc1 (stereo not given),,> 100,> 100,> 100,,,
CC(C)=CCCc1ccc(C=O)c(-c2ccc([N+](=O)[O-])cc2)c1,,> 100,> 100,> 100,,,
